Source: PubChem
Pf Dd2 inh: P. falciparum Dd2 growth inhibition. activity change, % at 10 µM. SYBR Green, 72 h; hits give low values. 94,000 tested, 2.3% active; in the data active = activity change below about -80%; inconclusive = no clear call, values can overlap the other calls
GASC1 inh: blocks human GASC-1 (KDM4C) demethylase activity; GST-KDM4C 2-372, H3K9me3 peptide, LANCE TR-FRET; Q9H3R0; AID 720574; inhibition, % at 12.5 µM; 96,000 tested, 0.15% active;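 active = mean replicate inhibition above about 25%, with at least 55% of replicates also reaching it, limit read from the data, passing the limit was not always enough; inconclusive = only one of those two conditions met; inactive = neither condition met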
Target sequence (Q9H3R0 2-372 limits assumed): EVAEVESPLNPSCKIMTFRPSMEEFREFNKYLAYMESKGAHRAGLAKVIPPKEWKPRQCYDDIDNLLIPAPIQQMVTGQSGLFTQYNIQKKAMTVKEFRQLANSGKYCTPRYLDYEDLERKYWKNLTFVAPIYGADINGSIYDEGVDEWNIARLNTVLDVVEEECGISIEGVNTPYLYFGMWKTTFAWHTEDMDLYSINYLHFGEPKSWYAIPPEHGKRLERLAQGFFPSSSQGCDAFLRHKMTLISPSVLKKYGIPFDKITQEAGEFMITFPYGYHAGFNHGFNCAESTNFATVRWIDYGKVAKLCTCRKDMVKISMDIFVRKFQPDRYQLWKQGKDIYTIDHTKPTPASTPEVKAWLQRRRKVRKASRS
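Material: GST-tagged GASC-1 (JMJD2C) catalytic fragment, aa 2-372 / Quantity: enzyme final amount 10 nM / Medium: HEPES buffer, pH 7.5, plus ascorbate / Doses: one test concentration per compound / Incubation: 30 min reaction, 60 min detection, RT / Measured by: LANCE TR-FRET / Read-out: inhibition from TR-FRET ratio decrease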
T cruzi growth-1: inhibitors of T. cruzi proliferation | T. cruzi beta-gal in NIH3T3, GalScreen luminescence, 90 h | inhibition, % at 8.34 µM | 77,000 tested, 5.9% active;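 active = mean inhibition above about 93%, with at least 55% of replicates each passing it, limit read from the data, passing the limit was not always enough; inconclusive = only one of those two conditions holds; inactive = neither condition holds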
IDH1 mut inh: blocks human IDH1 R132H reductase activity; O75874; diaphorase/resazurin fluorescence, 60 min; inhibition, % at 10 µM; 70,000 tested, 0.18% active; AID 624101; in the data active = inhibition above about 34%; inconclusive = no clear call, values can overlap the other calls; inactive = below about 11%;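 also: 0% = DMSO and 100% = no enzyme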
T cruzi growth-2: Trypanosoma cruzi proliferation inhibition; shares compounds with T cruzi growth-1; 5,600 tested, 72% active; inhibition, % at 8.35 µM; T. cruzi beta-gal in NIH3T3, GalScreen luminescence, 90 h; AID 651739;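 active = mean replicate inhibition above about 95% and at least 55% of replicates individually reaching it, limit read from the data; inconclusive = only one of the two criteria is met; inactive = neither criterion is met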
T cruzi growth-3: inhibitors of T. cruzi proliferation; T. cruzi beta-gal in NIH3T3, GalScreen luminescence, 90 h; inhibition, % at 2.09 µM; AID 651740; shares compounds with T cruzi growth-1; 5,600 tested, 21% active;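 active = mean inhibition above about 95%, with at least 55% of replicates also reaching it, limit read from the data; inconclusive = meets just one of the two conditions; inactive = meets neither condition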;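 also: plate controls were neutral control median for no effect and positive control median for full effect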
3T3 cytotox: NIH/3T3 (mouse) viability loss; shares compounds with T cruzi growth-1; NIH/3T3 viability, CellTiter-Glo ATP luminescence, 90 h; cytotoxicity (signal decrease), % at 8.35 µM; 5,600 tested, 14% active; AID 651742;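 active = mean signal decrease across replicates above about 35% based on untreated-well scatter, with enough replicates individually passing, limit read from the data; inconclusive = no rule stated though some were filed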;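 also: 0% = median of neutral control wells and 100% = median of positive control wells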
NIH3T3 tox 2: cytotoxicity in mouse NIH/3T3 fibroblasts | shares compounds with T cruzi growth-1 | NIH/3T3 viability, CellTiter-Glo ATP luminescence, 90 h | inhibition, % at 24.9 µM | 5,600 tested, 56% active | AID 651744;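 active = mean loss of cell viability signal at or above a set limit, and enough replicates individually reaching it; inconclusive = meets only the mean limit or only the replicate share; inactive = meets neither condition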;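 also: 0% = median of neutral control wells and 100% = median of positive control wells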
An asterisk follows results filed as active; u = inconclusive; x = not tested or not shown; ! = not active in a repeat. The list is not random: actives were taken first. Their share in the collection is about 5.9%.

SMILES	Pf Dd2 inh	GASC1 inh	T cruzi growth-1	IDH1 mut inh	T cruzi growth-2	T cruzi growth-3	3T3 cytotox	NIH3T3 tox 2
COC(=O)c1cccc(NC(=O)CN(c2ccc(F)c(Cl)c2)S(C)(=O)=O)c1C	x	x	x	0.0	x	x	x	x
COc1ccc(-c2c(-c3ccc(OCc4cnn(-c5ccccc5)c4)c(C)c3O)n[nH]c2C)cc1	x	x	x	0.5	x	x	x	x
C[C@@H]1CCCCO[C@H](CN(C)Cc2ccc3c(c2)OCO3)[C@H](C)CN([C@H](C)CO)C(=O)c2cc(NC(=O)Nc3ccccc3)ccc2O1	u	5.2	114.1*	x	u	102.8*	9.8	103.9*
COc1ccccc1S(=O)(=O)N(C)C[C@H]1Oc2cc(/C=C/c3ccccc3)ccc2S(=O)(=O)N([C@H](C)CO)C[C@H]1C	-49.6	-1.0	122.3*	-2.4	102.1*	104.3*	43.0*	51.2*
C[C@@H]1CCCCO[C@@H](CN(C)C(=O)C2CCCCC2)[C@@H](C)CN([C@H](C)CO)C(=O)c2cc(NC(=O)Cc3ccccc3)ccc2O1	-49.5	-1.0	57.6	-2.6	x	x	x	x
C[C@@H]1CCCCO[C@H](CN(C)C(=O)Nc2ccc(C(F)(F)F)cc2)[C@@H](C)CN([C@H](C)CO)C(=O)c2cc(NS(=O)(=O)c3ccc(F)cc3)ccc2O1	-31.6	-0.1	100.0*	3.6	109.3*	49.4	-10.7	-11.3
COC(=O)CSc1nc(-c2cccc(C)c2)nc2c1CCCC2	x	x	x	-0.4	x	x	x	x
CC(C)CC#Cc1cnc2c(c1)C(=O)N([C@H](C)CO)C[C@H](C)[C@@H](CN(C)Cc1ccccc1F)O2	-28.5	0.8	103.2*	-1.6	110.7*	79.4	8.3	102.8*
C[C@@H]1CN([C@@H](C)CO)S(=O)(=O)c2ccc(-c3ccc(F)cc3)cc2O[C@H]1CN(C)C(=O)C1CCCCC1	-66.5	-3.0	105.3*	x	100.9*	73.1	51.5*	46.8*
C[C@H](CO)N1C[C@H](C)[C@@H](CN(C)C(=O)Nc2cc(F)ccc2F)Oc2cc(C#CC3CCCC3)ccc2S1(=O)=O	-1.7	x	x	1.6	x	x	x	x
CS(=O)(=O)N(CC(=O)Nc1cccc([N+](=O)[O-])c1)c1ccc(Br)cc1	x	x	x	0.4	x	x	x	x
CS(=O)(=O)N1CCN(c2ccccc2NC(=O)COc2ccc(Cl)cc2)CC1	x	x	x	0.2	x	x	x	x
COc1ccc(S(=O)(=O)Nc2ccc3c(c2)C(=O)N([C@@H](C)CO)C[C@H](C)[C@H](CN(C)CC2CCCCC2)OCCCC[C@@H](C)O3)cc1	-35.9	1.5	38.0	x	x	x	x	x
COc1ccc(-c2ccc([C@H]3[C@H](C#N)N(C(=O)NC4CCCC4)[C@H]3CO)cc2)cc1	-34.8	x	u	x	80.0	28.2	12.8	24.7
O=S(=O)(c1cccs1)N1CCCCN2[C@H](CO)[C@H](c3ccc(Br)cc3)[C@@H]2C1	4.5	-1.5	114.4*	x	100.2*	-21.8	8.9	30.3*
C[C@H](CO)N1C[C@H](C)[C@@H](CN(C)Cc2ccccc2)Oc2ccc(NC(=O)c3ccncc3)cc2CC1=O	7.7	-0.1	67.8	2.6	x	x	x	x
COc1ccc(S(=O)(=O)N(C)C[C@H]2OCCCC[C@H](C)Oc3ccc(N(C)C)cc3C(=O)N([C@H](C)CO)C[C@@H]2C)cc1	-88.0*	2.2	101.9*!	1.3	50.9	21.3	-25.1	-13.6
COc1ccc(OC)c(NC(=O)Cn2cc(C(=O)C3CCCCC3)c3ccccc32)c1	x	x	x	0.4	x	x	x	x
CN(C)C(=O)c1ccc(-c2ccc3c(c2)[C@@H]2[C@@H](CCN2C(=O)c2ccc4c(c2)OCO4)[C@H](CO)N3)cc1	-8.9	1.6	u	x	103.8*	77.3	-25.6	-6.0
COc1cccc(S(=O)(=O)N2CCC3(CC2)CN(C(=O)Nc2ccc(F)cc2)[C@H](CO)c2[nH]c4cc(OC)ccc4c23)c1	-63.4	-1.7	x	x	x	x	x	x
CCCC#Cc1ccc2c(c1)O[C@H](CN(C)S(=O)(=O)c1cccc(F)c1)[C@H](C)CN([C@H](C)CO)S2(=O)=O	-49.0	0.6	121.6*	0.2	103.1*	108.3*	15.9	75.5*
COc1ccc(S(=O)(=O)N[C@@H]2C=C[C@H](CC(=O)N3CCC(Cc4ccccc4)CC3)O[C@@H]2CO)cc1	-13.2	-0.2	u	-0.3	24.7	11.3	11.1	32.3*
